# Measurements pooled from the literature.
# Each line is one published result; the experiments were not run side by side.
# Target: Serine/threonine-protein kinase WNK3 (WNK3, Homo sapiens, UniProt Q9BYP7)
Compound,assay,conditions,remaining binding
c1cnn2ncc(-c3ccnc(N4CCC45COC5)n3)c2c1,binding,1 µM,68%
CCC(=O)N[C@H]1CC[C@@H](C(=O)N(C)c2ccc(-c3nc4ccccc4o3)cc2)C1,"cell-free assay, competition with immobilised ligand",1 µM,92%
F[C@@H]1CCN(c2nccc(-c3cnn4ncccc34)n2)C1,binding,1 µM,100%
CO[C@@H](C)c1c(Nc2ccc([C@H](N(C)C(=O)C3CCS(=O)(=O)CC3)C(F)(F)F)cc2)cnc2cc(Cl)nn12,"cell-free assay, competition with immobilised ligand",1 µM,95%
Nc1ncc2c(n1)-c1c([nH]c3ccc(C#CC4CC4)cc13)CCCC2,"binding, competition with immobilised ligand",1 µM,89%
CN(CCCC(F)(F)F)c1nccc(-c2cnn3ncccc23)n1,binding,1 µM,100%
O=C(Nc1c[nH]nc1C(=O)NC1CCNCC1)c1cc(F)cc(F)c1,"binding, competition with immobilised ligand",1 µM,100%
CN(C)c1nccc(-c2cnc3ncccn23)n1,binding,1 µM,67%
O=S(=O)(NC1CCC(c2cc(F)ccc2F)(S(=O)(=O)c2ccc(Cl)cc2)CC1)C(F)(F)F (stereo not shown),"cell-free assay, competition with immobilised ligand",1 µM,100%
N[C@@H]1CCN(c2nccc(-c3cnn4ncccc34)n2)C1,binding,1 µM,98%
COc1cnc(Nc2cccc(S(N)(=O)=O)c2)nc1N1CCN(c2ccccc2)C(=O)C1,"binding, competition with immobilised ligand",1 µM,97%
Cc1c[nH]c2nccc(Oc3c(F)cc(Nc4cc(Cl)nc(N)n4)cc3F)c12,"cell-free assay, competition with immobilised ligand",0.1 µM,90%
CC1CCCN1c1nccc(-c2cnn3ncccc23)n1 (stereo not shown),binding,1 µM,100%
C=CC(=O)N1CCC(C(=O)NCC(=O)N2CCN(c3nc(-c4cnc(N)nc4C(F)F)nc(N4CCOCC4)n3)CC2)CC1,"binding, competition with immobilised ligand",1 µM,96%
O=C(c1ccc(Nc2ncc(Cl)c(-c3ccc(Cl)s3)n2)cc1)N1CCC(N2CCCC2)CC1,"binding, competition with immobilised ligand",1 µM,73%
Cn1nc(C(F)(F)F)cc1-c1cnc(N2CCc3cc(S(=O)(=O)Nc4c(F)cc(Cl)cc4F)cc(N4CCCC4=O)c32)nc1,"cell-free assay, competition with immobilised ligand",1 µM,97%
O=C(c1ccc(Nc2nccc(-c3cc4ccccc4s3)n2)cc1)N1CCC(N2CCCC2)CC1,"binding, competition with immobilised ligand",1 µM,100%
Cc1cnn2ncc(-c3ccnc(N(C)C)n3)c2c1,binding,1 µM,85%
CN(c1ccnc(CNc2nc(Nc3ccc4c(c3)CC(=O)N4)ncc2C(F)(F)F)n1)S(C)(=O)=O,"cell-free assay, competition with immobilised ligand",1 µM,79%
O=C(c1ccc(Nc2ncc(Cl)c(-c3cc4ccccc4s3)n2)cc1)N1CCC(N2CCCC2)CC1,"binding, competition with immobilised ligand",1 µM,100%
CN([C@@H]1CCc2c(CC(=O)O)c3cc(S(C)(=O)=O)ccc3n2C1)S(=O)(=O)c1ccc(F)cc1,"cell-free assay, competition with immobilised ligand",1 µM,83%
CNC(=O)[C@@H]1CC[C@@H](n2c(-c3ccc4cnccc4c3)nc3ccc(C(=O)NCc4cccc(C(N)=O)c4)cc32)C1,"binding, competition with immobilised ligand",1 µM,100%
